Experimental data published in ChEMBL document CHEMBL4017537, “Discovery of a Potent and Specific M. tuberculosis Leucyl-tRNA Synthetase Inhibitor: (S)-3-(Aminomethyl)-4-chloro-7-(2-hydroxyethoxy)benzo[c][1,2]oxaborol-1(3H)-ol (GSK656)” (J Med Chem, 2017).

Tests used:
[1] = AUC (0 to infinity) in C57BL/6 mouse at 28.5 mg/kg, iv administered as single dose measured up to 8 hrs by LC-MS/MS analysis; type: ADME, organism-based; parameters: dose 28.5 mg/kg, time infinity, route intravenous; settings: in vivo
Mus musculus = experiment: Dose normalized AUC (0 to infinity) in C57BL/6 mouse at 28.5 mg/kg, iv administered as single dose measured up to 8 hrs by LC-MS/MS analysis; type: ADME, organism-based; settings: in vivo
[2] = Volume of distribution at steady state in CD-1 mouse at 30 mg/kg, iv after 24 hrs by LC-MS/MS analysis; type: ADME, organism-based; settings: in vivo, read-out: Vdss
[3] = AUC (0 to 24 hrs) in C57BL/6 mouse at 26.1 mg/kg administered as single dose via oral gavage by LC-MS/MS analysis; type: ADME, organism-based; parameters: dose 26.1 mg/kg, time < 24 hr, route oral; settings: in vivo
[4] = test system: Mycobacterium tuberculosis; experiment: Antimicrobial activity against Mycobacterium tuberculosis H37Rv infected in C57BL/6J mouse assessed as log reduction in bacterial load in lungs administered qd for 8 consecutive weeks starting from 6 weeks post infection measured 24 hrs post last dose; type: functional
How it was run: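 C57BL/6J mice infected intratracheally with ~10² CFU M. tuberculosis H37Rv. Dosed QD, 7 days/week, for 8 weeks starting 6 weeks post-infection; killed ≥24 h after last dose. Lung homogenates plated on 7H11/10% OADC for 21 days at 37 °C. n = 3 per dose group, 7 for controls; mean (SD); ANOVA with Dunnett's test versus 14-week untreated.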

[5] = AUC (0 to 24 hrs) in C57BL/6 mouse at 30 mg/kg administered as single dose via oral gavage by LC-MS/MS analysis; type: ADME, organism-based; parameters: time < 24 hr, dose 30 mg/kg, route oral; settings: in vivo

With `CCOc1ccc(Br)c2c1B(O)O[C@@H]2CN` the AUC(0-inf) [1] was 72300 ng·h/mL, the AUC/dose (Mus musculus) was 2.54 µg·h/mL/mg/kg and the Vd [2] was 3.2 L/kg. It also gave an AUC(0-t) at 24 h [3] of 77900 ng·h/mL.
In the case of `Cl.NC[C@H]1OB(O)c2c(OCCO)ccc(Cl)c21`, the Activity [4] is reported as “Dose-dependent effect” and the AUC(0-t) at 24 h [5] is reported as 88200 ng·h/mL.
